Results taken from paper PMC11425819 (ACS Omega, 2024).

Key:
[1] = system: H9C2 cells; test: Mitochondrial morphology analysis; assay type: cell-based, rat; settings: 10 μM, vs H/R alone
How it was run: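 H9C2 cells were pretreated 12 h with test compound (10 μM), then given 6 h hypoxia and 4 h reoxygenation in 10% FBS DMEM/F12. Cells were stained with MitoTracker and imaged by laser-scanning microscopy (60× oil). Mitochondria were scored as tubular, intermediate or fragmented. The value is the percentage of cells with intermediate or fragmented mitochondria, from 100 cells per experiment over four independent experiments (SEM).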

[2] = system: H9C2 cells; test: mPTP opening; assay type: cell-based, rat; settings: 10 μM, 12 h pretreatment, H/R, compared with H/R alone, at least four independent experiments
How it was run: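 H9C2 cells were pretreated 12 h with test compound (10 μM), then given 6 h hypoxia alone or H/R; an autophagy inducer (10 μM) served as comparator. Cells were loaded with calcein (2 μM) and CoCl2 (1 mM) in HBSS/Ca2+ for 15 min at 37 °C. Co2+ quenches cytosolic calcein, so retained mitochondrial calcein fluorescence indicates a closed mPTP.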

| SMILES | fragmented mitochondrial appearance after H/R [1] | mitochondrial calcein fluorescence (mPTP opening) [2] |
| --- | --- | --- |
| CC1(C)CC(NC(=O)C[P+](c2ccccc2)(c2ccccc2)c2ccccc2)CC(C)(C)N1[O] [Mito-Tempo] | attenuated the fragmented mitochondrial appearance | – |
| CO[C@H]1C[C@@H]2CC[C@@H](C)[C@@](O)(O2)C(=O)C(=O)N2CCCC[C@H]2C(=O)O[C@H]([C@H](C)C[C@@H]2CC[C@@H](O)[C@H](OC)C2)CC(=O)[C@H](C)/C=C(\C)[C@@H](O)[C@@H](OC)C(=O)[C@H](C)C[C@H](C)/C=C/C=C/C=C/1C [rapamycin] | – | considerably higher |
